Experimental data gathered from unrelated publications.
Converted amounts (≈) assume the structure as drawn.
Organism: Klebsiella pneumoniae

`CC(C)(O/N=C(\C(=O)N[C@@H]1C(=O)N2C(C(=O)[O-])=C(C[n+]3ccccc3)CS[C@H]12)c1csc(N)n1)C(=O)O` gave an inhibition zone of 12 mm (microbial growth, disc diffusion; 2000 µg/mL, 24 h).
`Cc1[nH]c(C(=O)Nc2ccc(C(=O)NCc3n[nH]c(=O)o3)cc2N2CCN(C(=O)OC(C)(C)C)CC2)c(Cl)c1Cl` has an MIC of over 32 µg/mL (microbial growth, broth dilution; ATCC700603).
`C[C@@H](O)[C@H]1C(=O)N2C(C(=O)O)=C(SCCNC=N)C[C@H]12` has an MIC of 0.5 µg/mL (≈ 1.67 µM) (microbial growth, broth dilution).
With `COc1cc(C=Nc2ccccc2Br)ccc1O` the inhibition zone was 14.7 mm (microbial growth, disc diffusion; 2000 µg/mL, 24 h).
For `Cc1[nH]c(C(=O)Nc2ccc(C(=O)NCC(=O)O)cc2N2CCNCC2)c(Cl)c1Cl.Cl`, the MIC was over 32 µg/mL (microbial growth, broth dilution; ATCC700603).
For `C[C@@H](O)[C@H]1C(=O)N2C(C(=O)O)=C(S[C@@H]3CN[C@H](C(=O)N(C)C)C3)[C@H](C)[C@H]12`, the MIC90 was 1020 µg/mL (≈ 2670 µM) (microbial growth, broth dilution; clinical isolate).
The MBC of `CN[C@H](CC(C)C)C(=O)N[C@H]1C(=O)N[C@@H](CC(N)=O)C(=O)N[C@H]2C(=O)N[C@H]3C(=O)N[C@H](C(=O)N[C@H](C(=O)O)c4cc(O)cc(O)c4-c4cc3ccc4O)[C@H](O)c3ccc(c(Cl)c3)Oc3cc2cc(c3O[C@@H]2O[C@H](CO)[C@@H](O)[C@H](O)[C@H]2O[C@H]2C[C@](C)(N)[C@H](O)[C@H](C)O2)Oc2ccc(cc2Cl)[C@H]1O` is reported as 1000 µg/mL (≈ 690 µM) (microbial killing; ATCC27736).
`CCC(C)CCCC(=O)N[C@@H](CCN)C(=O)N[C@H](C(=O)N[C@@H](CCN)C(=O)N[C@H]1CCNC(=O)[C@H]([C@@H](C)O)NC(=O)[C@H](CCN)NC(=O)[C@H](CCN)NC(=O)[C@H](CC(C)C)NC(=O)[C@@H](CC(C)C)NC(=O)[C@H](CCN)NC1=O)[C@@H](C)O` (stereo partly drawn) has an MIC of 0.5 µg/mL (≈ 0.433 µM) (microbial growth, broth dilution).
For `Cc1[nH]c(C(=O)Nc2ccc(C(=O)NCC(=O)O)cc2N2CC[C@@H](N)C2)c(Cl)c1Cl.Cl`, the MIC was over 32 µg/mL (microbial growth, broth dilution; ATCC700603).
`CC(C)(O/N=C(\C(=O)N[C@@H]1C(=O)N2C(C(=O)[O-])=C(C[n+]3ccccc3)CS[C@H]12)c1csc(N)n1)C(=O)O` has an MIC of under 0.5 µg/mL (microbial growth, broth dilution; ATCC13883; 20 h).
With `COc1cc(C=Nc2cccc(O)c2)ccc1O` the inhibition zone was 15.5 mm (microbial growth, disc diffusion; 2000 µg/mL, 24 h).
`Cl.N[C@H]1CCN(c2cc(C(=O)NCC(=O)O)ccc2NC(=O)c2cc(Br)c(Br)[nH]2)C1` gave an MIC of over 32 µg/mL (microbial growth, broth dilution; ATCC700603).
